Measured values from different studies.
Compare with care: the assays were run in different laboratories.
RPS6KA4 N-terminal kinase domain: Ribosomal protein S6 kinase alpha-4, N-terminal kinase domain (RPS6KA4, Homo sapiens, UniProt O75676)
RPS6KA4: Ribosomal protein S6 kinase alpha-4 (RPS6KA4, Homo sapiens, UniProt O75676)
RPS6KA4 C-terminal kinase domain: Ribosomal protein S6 kinase alpha-4, C-terminal kinase domain (RPS6KA4, Homo sapiens, UniProt O75676)

SMILES	target	observed	mode	technique	tested at	quantity	result
O=C(Nc1cccnn1)N1CCC(=Cc2cccc(Oc3ccc(C(F)(F)F)cn3)c2)CC1	RPS6KA4 N-terminal kinase domain	cell-free assay		competition with immobilised ligand	1 µM	remaining binding	98%
CC/C(=N\NC(=O)NCc1cccc(O)c1)c1ccc(O)c(C)c1O	RPS6KA4	enzyme activity	inhibitor		0.1 µM	inhibition	59.4%
COc1cc(Cl)c(C(=O)N[C@@H](CN[C@H]2CC[C@@H](N)CC2)Cc2ccc(C#N)cc2)cc1-c1ccc(CN[C@H](C)c2ccc(C)cc2)o1	RPS6KA4	enzyme activity	inhibitor		1 µM	remaining activity	77%
Cc1ccc(C(=O)NCc2ccsc2)cc1C#Cc1cn(C(C)C)c2ncnc(N)c12	RPS6KA4	enzyme activity	inhibitor		1 µM	activity vs control	107%
COc1cc2ncnc(Nc3ccc(Oc4ccccc4)cc3C)c2cc1OC	RPS6KA4	enzyme activity	inhibitor		1 µM	inhibition	1%
Cc1ccc(C(=O)Nc2ccc(CN3CCN(C)CC3)c(C(F)(F)F)c2)cc1C#Cc1cnc2cccnn12	RPS6KA4	enzyme activity	inhibitor		23.5 nM	activity vs control	100%
Cc1cc(C)c(-n2ccn3nc(-c4cccnc4)cc23)cc1NC(=O)c1cc(C#N)cc(S(F)(F)(F)(F)F)c1	RPS6KA4 N-terminal kinase domain	cell-free assay		competition with immobilised ligand	0.1 µM	remaining binding	100%
CCN(CC)CCNC(=O)c1c(C)[nH]c(/C=C2\C(=O)Nc3ccc(F)cc32)c1C	RPS6KA4	cell-free assay			0.5 µM	remaining signal	50.8%
CCN(CC)c1ccc(C2=NNC(=O)CC2C)cc1[N+](=O)[O-] (stereo not shown)	RPS6KA4	enzyme activity	inhibitor		10 µM	remaining activity	82%
O=C(Nc1cnn(-c2csc(C(=O)NC3COC3)c2)c1)Nc1ccccc1Cl	RPS6KA4	enzyme activity	inhibitor		5 µM	remaining activity	90.7%
N[C@@H]1CCN(c2nccc(-c3cnn4ncccc34)n2)C1	RPS6KA4 N-terminal kinase domain	binding		competition with immobilised ligand	1 µM	remaining binding	100%
CC(=O)N1CCC(c2ccc(C(=O)NC(=N)N)cc2C(F)(F)F)CC1	RPS6KA4 C-terminal kinase domain	cell-free assay		competition with immobilised ligand	1 µM	remaining binding	100%
Cn1cncc1C1=CN(c2ncnc3[nH]cnc23)CCS1	RPS6KA4	enzyme activity	inhibitor	radiometric	50 nM	inhibition	13.3%
N#CCCc1ccc2c(c1)-c1[nH]c3ccc([N+](=O)[O-])cc3c1CC(=O)N2	RPS6KA4	cell-free assay			0.5 µM	remaining signal	85.8%
Cc1sc(C(=O)NC2COC2)cc1-n1cc(NC(=O)Nc2c(F)cccc2Cl)cn1	RPS6KA4	enzyme activity	inhibitor		10 µM	remaining activity	105%
CC(C)(C)c1nc(-c2cccc(NS(=O)(=O)c3c(F)cccc3F)c2F)c(-c2ccnc(N)n2)s1	RPS6KA4	enzyme activity	inhibitor	radiometric	1 µM	remaining activity	86%

SMILES	target	observed	mode	technique	tested at	quantity	result
CC(C)c1ccc(NC(=O)c2cccs2)c(-c2nc3ccccc3[nH]c2=O)c1	RPS6KA4	enzyme activity	inhibitor		1 µM	activity vs control	96%
CNC(=O)c1cc(Oc2ccc(NC(=O)Nc3ccc(Cl)c(C(F)(F)F)c3)cc2)ccn1	RPS6KA4	cell-free assay			0.5 µM	remaining signal	97.7%
CC1CCCN1c1nccc(-c2cnn3ncccc23)n1 (stereo not shown)	RPS6KA4 N-terminal kinase domain	binding		competition with immobilised ligand	1 µM	remaining binding	99%
CCS(=O)(=O)c1cc2cc(C[C@@](O)(CC(C)(C)c3ccc(F)cc3C(N)=O)C(F)(F)F)[nH]c2cn1	RPS6KA4 N-terminal kinase domain	cell-free assay		competition with immobilised ligand	1 µM	remaining binding	78%
COc1cccc2c(NCc3ccccc3)nc(-n3c(N)nc4ccccc43)nc12	RPS6KA4 N-terminal kinase domain	target engagement in cells	inhibitor	chemoproteomics	20 mM	inhibition	7.3%
CN(C)c1nccc(-c2cnn3ncccc23)n1	RPS6KA4 C-terminal kinase domain	binding		competition with immobilised ligand	1 µM	remaining binding	84%
CNc1cccc2cc(C(=O)Nc3ccc(C(=O)O)cc3)c(=O)[nH]c12	RPS6KA4	enzyme activity	inhibitor		10 µM	inhibition	8.2%
Cc1nc(C2CCN(C(=O)c3ccc(OC(F)(F)F)cc3N)CC2)c2ncc(N3CCN(C)CC3)cc2n1	RPS6KA4 N-terminal kinase domain	cell-free assay		competition with immobilised ligand	1 µM	remaining binding	100%
Cc1ccc(Nc2nccc(N(C)c3ccc4c(C)n(C)nc4c3)n2)cc1S(N)(=O)=O	RPS6KA4	enzyme activity	inhibitor		0.5 µM	remaining activity	102%
CCC(=O)N[C@H]1CC[C@@H](C(=O)N(C)c2ccc(-c3nc4ccccc4o3)cc2)C1	RPS6KA4 N-terminal kinase domain	cell-free assay		competition with immobilised ligand	1 µM	remaining binding	100%
C[C@H]1CCN(c2nccc(-c3cnn4ncccc34)n2)C1	RPS6KA4 N-terminal kinase domain	binding		competition with immobilised ligand	1 µM	remaining binding	93%
CC(C)CC(=O)N1CCc2nc(-c3ccc(Br)cc3)nc(N(C)Cc3ccccc3)c2C1	RPS6KA4 N-terminal kinase domain	cell-free assay		competition with immobilised ligand	0.1 µM	remaining binding	74%
CCCS(=O)(=O)Nc1ccc(F)c(C(=O)c2c[nH]c3ncc(-c4ccc(Cl)cc4)cc23)c1F	RPS6KA4	enzyme activity	inhibitor		1 µM	inhibition	< 10%
C[C@H](NC(=O)c1cnc2n1[C@](C)(Cc1ccc(C#N)cc1)C(=O)N2c1cc(Cl)c(F)c(Cl)c1)C(=O)NC1(c2ccccn2)CC1	RPS6KA4 C-terminal kinase domain	cell-free assay		competition with immobilised ligand	1 µM	remaining binding	92%
Nc1ncnc2occ(-c3ccc(NC(=O)Nc4cc(C(F)(F)F)ccc4F)cc3)c12	RPS6KA4 N-terminal kinase domain	cell-free assay	inhibitor		20 µM	remaining signal	2.1%
